Measured values taken from ChEMBL document CHEMBL3860034, “Development of Potent and Selective S. aureus Sortase A Inhibitors Based on Peptide Macrocycles” (ACS Med Chem Lett, 2016).
*1 amine or outer side, *2 acyl side, *3 side chain or, on linkers, in order; H or OH if unused. Where a SMILES comes first, the peptide text is derived from it. Bridges are numbered along the chain shown (N, C = ends). TBMB = c1c(C[*:1])cc(C[*:3])cc1C[*:2]; mXylylene = c1cc(C[*:1])cc(C[*:2])c1

Target: T1, Sortase A (Staphylococcus aureus, UniProt Q9S446)
T1 sequence (Q9S446 whole entry): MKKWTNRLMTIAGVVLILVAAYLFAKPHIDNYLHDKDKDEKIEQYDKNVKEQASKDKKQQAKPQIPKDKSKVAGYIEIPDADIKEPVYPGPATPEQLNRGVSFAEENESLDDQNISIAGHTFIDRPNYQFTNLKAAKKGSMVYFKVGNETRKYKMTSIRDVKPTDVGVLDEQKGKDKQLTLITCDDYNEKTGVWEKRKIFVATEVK
Experiment: Inhibition of Staphylococcus aureus His6-biotinylated SrtA expressed in Escherichia coli XL1-blue using Dabcyl-LPETG-Edans as substrate assessed as residual activity by fluorescence assay
Method in brief: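 (His)6-SrtA26−206 from E. coli XL1-blue, purified by Ni affinity and gel filtration. Enzyme at 2.5 μM incubated with varied peptide concentrations (up to 300 μM). Residual activity measured with 20 μM Dabcyl-LPETG-Edans and 200 μM triglycine in 50 mM Tris-Cl pH 7.4, 150 mM NaCl, 5 mM CaCl2, 0.1% BSA, 37 °C. Fluorescence read at ex 350/em 480 nm. Ki from Supporting Information equations; at least three measurements.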

CC(C)C[C@@H]1NC(=O)[C@@H]2CCCN2C(=O)[C@@H](NC(=O)[C@H](C)N)CSCc2cc3cc(c2)CSC[C@H](NC(=O)[C@@H]2CCCN2C(=O)[C@@H]2CCCN2C(=O)[C@H](CC(C)C)NC1=O)C(=O)N[C@@H](C)C(=O)N[C@@H](CC(=O)O)C(=O)N[C@@H](CC(=O)O)C(=O)N[C@H](C(=O)NCC(N)=O)CSC3 (H-ACPLLPPCADDCG-NH2; linker 2-8-12 via TBMB)
Ki: 3 µM

CC[C@H](C)[C@@H]1NC(=O)[C@H](C)NC(=O)[C@@H](NC(=O)[C@H](C)N)CSCc2cc3cc(c2)CSC[C@H](NC(=O)[C@@H]2CCCN2C(=O)[C@@H]2CCCN2C(=O)[C@H](CC(C)C)NC1=O)C(=O)N[C@@H](CCC(N)=O)C(=O)N1CCC[C@H]1C(=O)N[C@@H](CCCNC(=N)N)C(=O)N[C@H](C(=O)NCC(N)=O)CSC3
Ki: 21.5 µM

CC(C)C[C@@H]1NC(=O)[C@@H]2CSCc3cc(cc(c3)CSC[C@H](NC(=O)[C@H](C)N)C(=O)N3CCC[C@H]3C(=O)N[C@@H](CCC(N)=O)C(=O)N[C@@H](CC(C)C)C(=O)N3CCC[C@H]3C(=O)N3CCC[C@H]3C(=O)N2)CSC[C@@H](C(=O)NCC(N)=O)NC(=O)[C@@H]2CCCN2C(=O)[C@H](Cc2ccc(O)cc2)NC1=O (H-ACPQLPPCLYPCG-NH2; linker 2-8-12 via TBMB)
Ki: 7.4 µM

CC(C)C[C@@H]1NC(=O)[C@H](CO)NC(=O)[C@@H]2CSCc3cc(cc(c3)CSC[C@H](NC(=O)[C@H](C)N)C(=O)N3CCC[C@H]3C(=O)N[C@@H](CC(C)C)C(=O)N[C@@H](CC(C)C)C(=O)N3CCC[C@H]3C(=O)N3CCC[C@H]3C(=O)N2)CSC[C@@H](C(=O)NCC(=O)O)NC(=O)[C@H](CC(=O)O)NC1=O (H-ACPLLPPCSLDCG-OH; linker 2-8-12 via TBMB)
Ki: 1.5 µM

CC(C)C[C@@H]1NC(=O)[C@H](CCC(N)=O)NC(=O)[C@H](CCCNC(=N)N)NC(=O)[C@H](NC(=O)[C@H](C)N)CSCc2cc3cc(c2)CSC[C@H](C(=O)NCC(N)=O)NC(=O)[C@H](C(C)C)NC(=O)[C@H](Cc2ccc(O)cc2)NC(=O)[C@H](CCC(=O)O)NC(=O)[C@H](C)NC(=O)[C@H](CSC3)NC(=O)[C@@H]2CCCN2C(=O)[C@@H]2CCCN2C1=O
Ki: 45.5 µM

CC(C)C[C@@H]1NC(=O)[C@@H](NC(=O)[C@H](C)N)CSCc2cc3cc(c2)CSC[C@H](NC(=O)[C@@H]2CCCN2C(=O)[C@@H]2CCCN2C(=O)[C@H](CC(C)C)NC(=O)[C@H](CCC(N)=O)NC1=O)C(=O)N[C@@H](CO)C(=O)N[C@@H](CO)C(=O)N1CCC[C@H]1C(=O)N[C@H](C(=O)NCC(N)=O)CSC3 (H-ACLQLPPCSSPCG-NH2; linker 2-8-12 via TBMB)
Ki: 11.6 µM

CC[C@H](C)[C@@H]1NC(=O)CNC(=O)[C@H](CCC(N)=O)NC(=O)[C@@H](NC(=O)[C@H](C)N)CSCc2cc3cc(c2)CSC[C@H](NC(=O)[C@@H]2CCCN2C(=O)[C@@H]2CCCN2C(=O)[C@H](CC(C)C)NC1=O)C(=O)NCC(=O)N[C@@H](CCCNC(=N)N)C(=O)NCC(=O)NCC(=O)NCC(=O)NCC(=O)N[C@H](C(=O)NCC(N)=O)CSC3 (H-ACQGILPPCGRGGGGCG-NH2; linker 2-9-16 via TBMB)
Ki: 42 µM

CC(C)C[C@@H]1NC(=O)[C@H](CCC(N)=O)NC(=O)[C@@H]2CCCN2C(=O)[C@@H](NC(=O)[C@H](C)N)CSCc2cccc(c2)CSC[C@@H](C(=O)NCC(N)=O)NC(=O)[C@@H]2CCCN2C(=O)[C@@H]2CCCN2C1=O (H-ACPQLPPCG-NH2; linker 2-8 via mXylylene)
Ki: 4.9 µM

CC[C@H](C)[C@@H]1NC(=O)[C@H](C)NC(=O)[C@@H](NC(=O)[C@H](C)N)CSCc2cc3cc(c2)CSC[C@H](C(=O)NCC(N)=O)NC(=O)[C@H](CCCNC(=N)N)NC(=O)[C@@H]2CCCN2C(=O)[C@H](CCC(N)=O)NC(=O)[C@H](CSC3)NC(=O)[C@@H]2CCCN2C(=O)[C@@H]2CCCN2C(=O)[C@H](CC(C)C)NC1=O
Ki: 21.5 µM

CC(C)C[C@@H]1NC(=O)[C@H]([C@@H](C)O)NC(=O)[C@@H](NC(=O)[C@H](C)N)CSCc2cc3cc(c2)CSC[C@H](NC(=O)[C@@H]2CCCN2C(=O)[C@@H]2CCCN2C(=O)[C@H](CC(C)C)NC1=O)C(=O)N[C@@H]([C@@H](C)O)C(=O)N1CCC[C@H]1C(=O)N[C@@H](CC(=O)O)C(=O)N[C@@H](CCC(N)=O)C(=O)N[C@H](C(=O)NCC(N)=O)CSC3 (H-ACTLLPPCTPDQCG-NH2; linker 2-8-13 via TBMB)
Ki: 32.1 µM

CC[C@H](C)[C@@H]1NC(=O)[C@H](CO)NC(=O)[C@H](CO)NC(=O)[C@@H]2CSCc3cc(cc(c3)CSC[C@@H](C(=O)NCC(N)=O)NC(=O)[C@@H]3CCCN3C(=O)[C@@H]3CCCN3C(=O)[C@H](CC(C)C)NC1=O)CSC[C@H](NC(=O)[C@H](C)N)C(=O)N[C@@H](CCSC)C(=O)N[C@@H](Cc1ccc(O)cc1)C(=O)N[C@@H](CCC(N)=O)C(=O)N[C@@H](C)C(=O)N[C@@H](C)C(=O)N[C@@H](CC(C)C)C(=O)N2 (H-ACMYQAALCSSILPPCG-NH2; linker 2-9-16 via TBMB)
Ki: 9.4 µM

CC(C)C[C@@H]1NC(=O)[C@H](CCC(N)=O)NC(=O)[C@@H](NC(=O)[C@H](C)N)CSCc2cc3cc(c2)CSC[C@H](NC(=O)[C@@H]2CCCN2C(=O)[C@@H]2CCCN2C(=O)[C@H](CC(C)C)NC1=O)C(=O)N1CCC[C@H]1C(=O)N[C@@H](Cc1ccccc1)C(=O)N[C@@H](CC(N)=O)C(=O)N[C@H](C(=O)NCC(N)=O)CSC3 (H-ACQLLPPCPFNCG-NH2; linker 2-8-12 via TBMB)
Ki: 19.3 µM

CC[C@H](C)[C@@H]1NC(=O)[C@H](CO)NC(=O)[C@@H](NC(=O)[C@H](C)N)CSCc2cc3cc(c2)CSC[C@H](NC(=O)[C@@H]2CCCN2C(=O)[C@@H]2CCCN2C(=O)[C@H](CC(C)C)NC1=O)C(=O)N[C@@H](CC(N)=O)C(=O)N1CCC[C@H]1C(=O)N1CCC[C@H]1C(=O)N[C@@H](CCC(N)=O)C(=O)N[C@H](C(=O)NCC(N)=O)CSC3
Ki: 11.1 µM

CC(C)C[C@@H]1NC(=O)[C@H](CCC(N)=O)NC(=O)[C@@H]2CCCN2C(=O)[C@@H](NC(=O)[C@H](C)N)CSCc2cc3cc(c2)CSC[C@H](NC(=O)[C@@H]2CCCN2C(=O)[C@@H]2CCCN2C1=O)C(=O)N[C@@H](CCCNC(=N)N)C(=O)N[C@@H](C(C)C)C(=O)N[C@@H](CO)C(=O)N[C@H](C(=O)NCC(N)=O)CSC3 (H-ACPQLPPCRVSCG-NH2; linker 2-8-12 via TBMB)
Ki: 4.3 µM

CC(C)C[C@@H]1NC(=O)[C@H](CCC(N)=O)NC(=O)[C@H](CCCNC(=N)N)NC(=O)[C@@H](NC(=O)[C@H](C)N)CSCc2cc3cc(c2)CSC[C@H](NC(=O)[C@@H]2CCCN2C(=O)[C@@H]2CCCN2C1=O)C(=O)N[C@@H](C)C(=O)N[C@@H](CCC(=O)O)C(=O)N[C@@H](Cc1ccc(O)cc1)C(=O)N[C@@H](C(C)C)C(=O)N[C@H](C(=O)NCC(N)=O)CSC3
Ki: 45.5 µM

CC[C@H](C)[C@@H]1NC(=O)[C@H](CO)NC(=O)[C@@H](NC(=O)[C@H](C)N)CSCc2cc3cc(c2)CSC[C@H](NC(=O)[C@@H]2CCCN2C(=O)[C@@H]2CCCN2C(=O)[C@H](CC(C)C)NC1=O)C(=O)N[C@H](CC(N)=O)C(=O)N1CCC[C@H]1C(=O)N1CCC[C@H]1C(=O)N[C@@H](CCC(N)=O)C(=O)N[C@H](C(=O)NCC(N)=O)CSC3
Ki: 11.1 µM
